From ChEMBL document CHEMBL1132971, “New azolidinediones as inhibitors of protein tyrosine phosphatase 1B with antihyperglycemic properties” (J Med Chem, 2000)
One block for each compound: values may come before it. Activity calls are given as the source filed them. The rule behind the calls is not given here.

How the values were obtained:
[1] = biological target: T1, Tyrosine-protein phosphatase non-receptor type 1 (Rattus norvegicus, UniProt P20417); assay: Inhibition of PTPase activity in rat hepatic membrane at a concentration of 50 uM using pNPP as the substrate; format: cell membranes, Liver
T1 sequence (P20417 whole entry): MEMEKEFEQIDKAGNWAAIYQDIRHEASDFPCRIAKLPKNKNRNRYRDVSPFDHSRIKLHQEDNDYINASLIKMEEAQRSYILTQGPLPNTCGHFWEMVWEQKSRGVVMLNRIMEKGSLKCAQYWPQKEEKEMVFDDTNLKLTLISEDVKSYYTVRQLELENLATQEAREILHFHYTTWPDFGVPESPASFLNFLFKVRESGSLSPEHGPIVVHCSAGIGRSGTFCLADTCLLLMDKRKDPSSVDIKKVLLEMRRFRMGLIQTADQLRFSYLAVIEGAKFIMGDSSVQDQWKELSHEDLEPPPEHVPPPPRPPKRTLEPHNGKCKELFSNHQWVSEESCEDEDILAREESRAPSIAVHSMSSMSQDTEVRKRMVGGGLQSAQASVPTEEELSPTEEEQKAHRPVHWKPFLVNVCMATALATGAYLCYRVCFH
Procedure, shortened: (§1)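 Liver membranes from male Sprague-Dawley rats (100-150 g), about 30 µg protein per well. Preincubated 10 min at 37 °C with compound in 1.25% DMSO in 50 mM HEPES pH 7.4. Then 6.33 mM pNPP for 30 min at 37 °C, stopped with NaOH. p-Nitrophenol read at 410 nm. Run in triplicate. Reported as percent of untreated control.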

Mus musculus [2] = assay: Evaluated in vivo for their ability to decrease plasma glucose levels in diabetic C57BL/KsJ ob/ob mouse at a dose 100 mg/kg/day; NS is non significant; format: functional, organism-based
Procedure, shortened: (§2)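 Diabetic db/db or ob/ob mice dosed orally once daily for 4 days. Plasma glucose and insulin reported as percent change from a vehicle-treated group. 4-6 mice per group. Significance set at p < 0.05 or p < 0.01 versus vehicle; NS means generally less than -15% change.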

Mus musculus [3] = assay: Evaluated for their ability to decrease plasma insulin levels in mouse at a dose 100 mg/kg/day.; NS is non significant; format: functional, organism-based; procedure, shortened: as §2
[4] = biological target: T2, Tyrosine-protein phosphatase non-receptor type 1 (Rattus norvegicus) (UniProt P20417); assay: Inhibition of PTPase activity using recombinant r-PTP1B as the enzyme and IR-triphosphopeptide as substrate at 50 uM
T2 sequence (whole entry): T1 sequence (P20417 whole entry)
Procedure, shortened: (§3)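 Rat recombinant PTP1B in 33 mM TRIS-HCl, 2 mM EDTA, 50 mM β-mercaptoethanol, pH 7.4 (about 1000-2000 nmol/min/mg). Preincubated 10 min at 37 °C with or without compound in HEPES buffer pH 7.4. Released phosphate read by malachite green-ammonium molybdate at 650 nm against a phosphate standard. Quadruplicates. IC50 by four-parameter logistic fit.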

[5] = biological target: T2, Tyrosine-protein phosphatase non-receptor type 1 (Rattus norvegicus); assay: Inhibition of PTPase (PTP1B) activity in rat hepatic membrane at 50 uM concentration, using pNPP as the substrate; format: cell membranes; details: Liver; procedure, shortened: as §1
[6] = biological target: T3, Tyrosine-protein phosphatase non-receptor type 1 (Homo sapiens, UniProt P18031); assay: Concentration required to inhibit PTPase activity, recombinant Protein Tyrosine Phosphatase 1b as the enzyme at a concentration 2.5 uM.; procedure, shortened: as §3
T3 sequence (P18031 whole entry): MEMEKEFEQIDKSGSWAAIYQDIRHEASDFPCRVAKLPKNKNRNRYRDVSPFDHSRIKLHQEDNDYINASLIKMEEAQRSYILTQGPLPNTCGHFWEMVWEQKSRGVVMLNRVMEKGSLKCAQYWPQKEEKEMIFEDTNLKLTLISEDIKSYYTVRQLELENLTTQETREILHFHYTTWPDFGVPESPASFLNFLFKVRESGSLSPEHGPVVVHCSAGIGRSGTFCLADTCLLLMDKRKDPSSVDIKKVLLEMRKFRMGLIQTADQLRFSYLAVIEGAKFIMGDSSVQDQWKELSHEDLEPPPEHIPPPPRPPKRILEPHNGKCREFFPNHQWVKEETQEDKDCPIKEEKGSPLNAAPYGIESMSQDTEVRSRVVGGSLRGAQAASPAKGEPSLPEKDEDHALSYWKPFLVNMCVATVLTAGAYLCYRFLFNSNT

Mus musculus [7] = assay: Evaluated in vivo for their ability to decrease plasma glucose levels in diabetic C57BL/KsJ db/db mouse at a dose 100 mg/kg/day, *p indicates <0.05; format: functional; procedure, shortened: as §2
[8] = biological target: T4, Tyrosine-protein phosphatase non-receptor type 1 (Mus musculus) (UniProt P35821); assay: In vivo ability to decrease plasma glucose levels in diabetic C57BL/KsJ ob/ob mouse at a dose 100 mg/kg/day; format: functional, organism-based; procedure, shortened: as §2
T4 sequence (whole entry): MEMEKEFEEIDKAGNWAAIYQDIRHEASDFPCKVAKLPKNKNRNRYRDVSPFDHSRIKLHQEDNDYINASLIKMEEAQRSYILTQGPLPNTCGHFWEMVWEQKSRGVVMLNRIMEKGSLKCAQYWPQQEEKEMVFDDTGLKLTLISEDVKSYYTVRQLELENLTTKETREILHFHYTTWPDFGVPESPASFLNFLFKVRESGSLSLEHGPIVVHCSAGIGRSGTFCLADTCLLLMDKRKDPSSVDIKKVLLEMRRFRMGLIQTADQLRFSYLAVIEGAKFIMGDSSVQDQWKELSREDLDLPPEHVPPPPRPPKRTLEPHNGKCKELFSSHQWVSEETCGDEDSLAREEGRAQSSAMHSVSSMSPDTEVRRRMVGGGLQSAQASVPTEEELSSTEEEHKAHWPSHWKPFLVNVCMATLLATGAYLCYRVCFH

[9] = biological target: T4, Tyrosine-protein phosphatase non-receptor type 1 (Mus musculus); assay: Ability to decrease plasma insulin levels in mouse at a dose 100 mg/kg/day; format: functional, organism-based; procedure, shortened: as §2
Mus musculus [10] = assay: Evaluated in vivo for their ability to decrease plasma glucose levels in diabetic C57BL/KsJ db/db mouse at a dose 100 mg/kg/day.([…]); format: functional; procedure, shortened: as §2
[11] = biological target: T2, Tyrosine-protein phosphatase non-receptor type 1 (Rattus norvegicus); assay: Inhibition of PTPase activity in rat hepatic membrane at a concentration of 250 uM using pNPP as the substrate; format: cell membranes; details: Liver; procedure, shortened: as §1
Mus musculus [12] = assay: Evaluated in vivo for their ability to decrease plasma glucose levels in diabetic C57BL/KsJ db/db mouse at a dose 100 mg/kg/day; *p indicates <0.05; format: functional
Procedure, shortened: (§4)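 Mice dosed orally once daily for 4 days; plasma glucose and insulin measured and expressed as percent change versus a vehicle-treated group (mean ± SE, 4-6 mice/group). NS is generally less than -15% change. Significance is versus vehicle-treated mice.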

Mus musculus [13] = assay: Evaluated for their ability to decrease plasma insulin levels in mouse at a dose 100 mg/kg/day; **p indicates <0.01; format: functional; procedure, shortened: as §4
Mus musculus [14] = assay: Evaluated in vivo for their ability to decrease plasma glucose levels in diabetic C57BL/KsJ ob/ob mouse at a dose 100 mg/kg/day; **p indicates <0.01; format: functional; procedure, shortened: as §2
Mus musculus [15] = assay: Evaluated in vivo for their ability to decrease plasma glucose levels in diabetic C57BL/KsJ db/db mouse at a dose 50 mg/kg/day, *p indicates <0.05; format: functional; procedure, shortened: as §2
[16] = biological target: T1, Tyrosine-protein phosphatase non-receptor type 1; assay: Inhibition of PTPase activity using recombinant r-PTP1B and IR-triphosphopeptide as substrate; ND is no data.; procedure, shortened: as §3
[17] = biological target: T1, Tyrosine-protein phosphatase non-receptor type 1; assay: Inhibition of PTPase activity using recombinant r-PTP1B as the enzyme and IR-triphosphopeptide as substrate; procedure, shortened: as §3
[18] = biological target: T1, Tyrosine-protein phosphatase non-receptor type 1; assay: Inhibition of PTPase activity using recombinant Protein-tyrosine phosphatase 1B as the enzyme and IR-triphosphopeptide as substrate
[19] = biological target: T2, Tyrosine-protein phosphatase non-receptor type 1 (Rattus norvegicus); assay: Inhibition of Protein-tyrosine phosphatase 1B activity in rat hepatic membrane at a concentration of 50 uM using pNPP as the substrate; format: cell membranes; details: Liver; procedure, shortened: as §1

Compound: Cc1c(C)c2c(c(C)c1O)CCC(C)(COc1ccc(CC3SC(=O)NC3=O)cc1)O2 (centres undefined) [TROGLITAZONE]
Decrease (Mus musculus [10]): 34%
inhibition [11]: 29%

Compound: C/C(=C\Cn1oc(=O)[nH]c1=O)c1cccc(OCc2nc(-c3ccccc3)oc2C)c1 (stereo in doubt; 49)
Decrease (Mus musculus [12]): 28%
Decrease (Mus musculus [13]): 76%
Decrease (Mus musculus [14]): 39%

Compound: CCCC/C(=C\Cn1oc(=O)[nH]c1=O)c1cccc(OCc2cc(Cl)cc(Cl)c2)c1
inhibition [5]: 57%
IC50 [17]: 800 nM
IC50 [18]: 1800 nM
inhibition [19]: 61%

Second part, led by results:

Inhibition % [1]: 24%
inhibition [4]: 0.6%
Compound: Cc1oc(-c2ccc(C(F)(F)F)cc2)nc1COc1cccc(/C(=C/Cn2oc(=O)[nH]c2=O)C(C)(C)C)c1
Decrease (Mus musculus [2]): inactive
Decrease (Mus musculus [3]): inactive

inhibition [5]: 5%
IC50 [6]: 9000 nM
Compound: C/C(=C\Cn1oc(=O)[nH]c1=O)c1cccc(OCc2ccccn2)c1

inhibition [5]: 4.3%
Decrease [8]: Not significant
Decrease [9]: Not significant
Compound: C/C(=C\Cn1oc(=O)[nH]c1=O)c1ccc(OCc2nc(-c3ccc(C(F)(F)F)cc3)oc2C)cc1
Decrease (Mus musculus [7]): 16%

inhibition [5]: 55%
IC50 [16]: Not significant
Decrease [8]: Not significant
Decrease [9]: Not significant
Compound: C/C(=C/C=C/Cn1oc(=O)[nH]c1=O)c1cccc(OCc2nc(-c3ccccc3)oc2C)c1
Decrease (Mus musculus [15]): 19%
